In ChEMBL document CHEMBL4706708, “Improving the solubility of anti-proliferative thieno[2,3-b]quinoline-2-carboxamides” (Bioorg Med Chem, 2021):
Converted amounts (≈) assume the structure as drawn.

Tests used:
[1] = tested on: MDA-MB-231; assay: Antiproliferative activity against human MDA-MB-231 cells assessed as cell growth at 1 uM measured after 3 days by [3H]-thymidine incorporation assay relative to control; assay type: functional; conditions: MDA-MB-231, 72 h, time 3 day, read-out: Activity
Outline: (§1)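 HCT116 and MDA-MB-231 cells from ATCC, seeded at 3000 cells/well, exposed to inhibitor for three days; 0.04 µCi 3H-thymidine added per well 5 h before harvest onto glass fibre filters, incorporation counted by scintillation and expressed relative to untreated controls. Triplicate wells, at least two independent experiments. Single-point screen at 1 µM; IC50 determined from varying concentrations.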

[2] = Thermodynamic solubility of compound in water measured after 15 mins RP-HPLC analysis; assay type: physicochemical; conditions: read-out: Therm_solubility
[3] = tested on: HCT-116; assay: Antiproliferative activity against human HCT-116 cells assessed as cell growth at 1 uM measured after 3 days by [3H]-thymidine incorporation assay relative to control; assay type: functional; conditions: HCT-116, 72 h, time 3 day, read-out: Activity; outline: as §1

Row | SMILES | growth at 1 µM [1] [%] | solubility thermodynamic at 0.25 h [2] [µg/mL] | growth at 1 µM [3] [%]
1 | COc1ccc(NC(=O)c2sc3nc4c(cc3c2N)COCC4)cc1 | 83.9 | 3.19 (≈ 8.98 µM) | 80.1
2 | Nc1c(C(=O)Nc2cccc3ccccc23)sc2nc3c(cc12)COCC3 | 78.3 | 4 (≈ 10.7 µM) | 100
3 | Nc1c(C(=O)Nc2ccnc3ccccc23)sc2nc3c(cc12)C(=O)CCC3 | 107 | 0.64 (≈ 1.65 µM) | 101
4 | Nc1c(C(=O)Nc2cccc3cccnc23)sc2nc3c(cc12)CN(Cc1ccccc1)CC3 | 104 | 1.17 (≈ 2.51 µM) | 98.2
5 | COc1ccc(NC(=O)c2sc3nc(C)c(C(C)O)cc3c2N)cc1 (stereo unspecified) | 114 | 1.79 (≈ 5.01 µM) | 97.5
6 | Nc1c(C(=O)Nc2ccccc2)sc2nc3c(cc12)CN(C(=O)OCc1ccccc1)CC3 | 17.5 | 1.93 (≈ 4.21 µM) | 3.1
7 | Cc1ccccc1NC(=O)c1sc2nc3c(cc2c1N)CN(Cc1ccccc1)CC3 | 109 | 0.26 (≈ 0.607 µM) | 96.4
8 | Nc1c(C(=O)Nc2cccc3ncccc23)sc2nc3c(cc12)C(=O)CCC3 | 96.9 | 0.41 (≈ 1.06 µM) | 96.3
9 | Nc1c(C(=O)Nc2cccc(Cl)c2)sc2nc3c(cc12)CN(Cc1ccccc1)CC3 | 80.5 | 0.213 (≈ 0.474 µM) | 89.9
10 | Cc1nc2sc(C(=O)Nc3cccc4ccncc34)c(N)c2cc1C(C)O (stereo unspecified) | 94.6 | 10.1 (≈ 26.6 µM) | 83.1
11 | Nc1c(C(=O)Nc2ccc3c(c2)OCCO3)sc2nc3c(cc12)CN(Cc1ccccc1)CC3 | 94.9 | 0.7 (≈ 1.48 µM) | 83.2
12 | Cc1nc2sc(C(=O)Nc3cncc4ccccc34)c(N)c2cc1C(C)O (stereo unspecified) | 106 | – | 109
13 | CC(=O)c1cc2c(N)c(C(=O)Nc3cccc(Cl)c3)sc2nc1C | 102 | 1.52 (≈ 4.22 µM) | 101
14 | CC(=O)c1cc2c(N)c(C(=O)Nc3ccc4c(c3)OCCO4)sc2nc1C | 103 | 0.19 (≈ 0.496 µM) | 104
15 | CC(=O)c1cc2c(N)c(C(=O)Nc3cccc4ccncc34)sc2nc1C | 101 | 1.06 (≈ 2.82 µM) | 108
16 | Nc1c(C(=O)Nc2ccncc2)sc2nc3c(cc12)C(=O)CCC3 | 108 | 1.54 (≈ 4.55 µM) | 110
17 | Nc1c(C(=O)Nc2ccnc3ccccc23)sc2nc3c(cc12)CN(Cc1ccccc1)CC3 | 104 | 3.83 (≈ 8.23 µM) | 82.8
18 | Nc1c(C(=O)Nc2cccc3ccncc23)sc2nc3c(cc12)C(=O)CCC3 | 115 | 1.94 (≈ 4.99 µM) | 98.1
19 | CC(=O)c1cc2c(N)c(C(=O)Nc3cncc4ccccc34)sc2nc1C | 105 | 0.09 (≈ 0.239 µM) | 96.2
20 | COc1ccc(NC(=O)c2sc3nc4c(cc3c2N)CN(Cc2ccccc2)CC4)cc1 | 94.1 | 0.197 (≈ 0.443 µM) | 87.4

Row | SMILES | growth at 1 µM [1] [%] | solubility thermodynamic at 0.25 h [2] [µg/mL] | growth at 1 µM [3] [%]
21 | Nc1c(C(=O)Nc2ccccc2)sc2nc3c(cc12)CNCC3 | 89.7 | 40.5 (≈ 125 µM) | 100
22 | COc1cccc(NC(=O)c2sc3nc(C)c(C(C)=O)cc3c2N)c1 | 96 | 1.1 (≈ 3.09 µM) | 96.5
23 | CC(=O)c1cc2c(N)c(C(=O)Nc3ccccc3Cl)sc2nc1C | 99.6 | 0.13 (≈ 0.361 µM) | 87.3
24 | CC(=O)c1cc2c(N)c(C(=O)Nc3cccc4cccnc34)sc2nc1C | 86.7 | 3 (≈ 7.97 µM) | 97
25 | COc1cccc(NC(=O)c2sc3nc4c(cc3c2N)CN(Cc2ccccc2)CC4)c1 | 90.7 | 0.3 (≈ 0.675 µM) | 85.2
26 | CC(=O)c1cc2c(N)c(C(=O)Nc3cccc4ncccc34)sc2nc1C | 98.7 | 1.3 (≈ 3.45 µM) | 93
27 | Cc1nc2sc(C(=O)Nc3cccc4c3OCCO4)c(N)c2cc1C(C)O (stereo unspecified) | 62.3 | 3.06 (≈ 7.94 µM) | 58.4
28 | Cc1nc2sc(C(=O)Nc3cccc4cccnc34)c(N)c2cc1C(C)O (stereo unspecified) | 102 | – | 110
29 | Cc1ccccc1NC(=O)c1sc2nc3c(cc2c1N)CN(C)CC3 | 95.3 | 5.61 (≈ 15.9 µM) | 101
30 | Nc1c(C(=O)Nc2ccccc2Cl)sc2nc3c(cc12)CN(Cc1ccccc1)CC3 | 99.8 | 1.06 (≈ 2.36 µM) | 99.4
31 | Nc1c(C(=O)Nc2cccc3cccnc23)sc2nc3c(cc12)C(=O)CCC3 | 99.2 | 0.44 (≈ 1.13 µM) | 101
32 | Nc1c(C(=O)Nc2cccc3ncccc23)sc2nc3c(cc12)CN(Cc1ccccc1)CC3 | 91.3 | 0.62 (≈ 1.33 µM) | 104
33 | COc1cccc(NC(=O)c2sc3nc(C)c(C(C)=O)cc3c2N)c1C | 99.7 | 1.52 (≈ 4.11 µM) | 96.8
34 | Cc1c(F)cccc1NC(=O)c1sc2nc3c(cc2c1N)CN(Cc1ccccc1)CC3 | 97.3 | 0.84 (≈ 1.88 µM) | 98.1
35 | CC(=O)c1cc2c(N)c(C(=O)Nc3ccccc3C)sc2nc1C | 97.1 | 1.49 (≈ 4.39 µM) | 110
36 | CC(=O)c1cc2c(N)c(C(=O)Nc3ccncc3)sc2nc1C | 97.2 | 0.45 (≈ 1.38 µM) | 103
37 | Cc1nc2sc(C(=O)Nc3ccnc4ccccc34)c(N)c2cc1C(C)O (stereo unspecified) | 107 | 18.5 (≈ 49 µM) | 93.6
38 | Cc1nc2sc(C(=O)Nc3cccc4ncccc34)c(N)c2cc1C(C)O (stereo unspecified) | 112 | 0.89 (≈ 2.35 µM) | 92
39 | CC(=O)c1cc2c(N)c(C(=O)Nc3cccc(F)c3C)sc2nc1C | 114 | 0.35 (≈ 0.979 µM) | 103
40 | CC(=O)c1cc2c(N)c(C(=O)Nc3ccccc3)sc2nc1C | 120 | 3 (≈ 9.22 µM) | 109

Row | SMILES | growth at 1 µM [1] [%] | solubility thermodynamic at 0.25 h [2] [µg/mL] | growth at 1 µM [3] [%]
41 | Nc1c(C(=O)Nc2cccc3c2OCCO3)sc2nc3c(cc12)CN(Cc1ccccc1)CC3 | 89.3 | 2.1 (≈ 4.44 µM) | 88.2
42 | Nc1c(C(=O)Nc2ccccn2)sc2nc3c(cc12)C(=O)CCC3 | 27 | 0.64 (≈ 1.89 µM) | 10.2
43 | CN1CCc2nc3sc(C(=O)Nc4cccc5ccccc45)c(N)c3cc2C1 | 89 | 2.17 (≈ 5.59 µM) | 93.5
44 | COc1ccc(NC(=O)c2sc3nc(C)c(C(C)=O)cc3c2N)cc1 | 84.6 | 0.13 (≈ 0.366 µM) | 82.9
45 | Cc1nc2sc(C(=O)Nc3ccccc3)c(N)c2cc1C(C)O (stereo unspecified) | 107 | 3.51 (≈ 10.7 µM) | 95.3
46 | Nc1c(C(=O)Nc2cccc3cnccc23)sc2nc3c(cc12)C(=O)CCC3 | 107 | 1.67 (≈ 4.3 µM) | 103
47 | CC(=O)c1cc2c(N)c(C(=O)Nc3cccc(C(F)(F)F)c3C)sc2nc1C | 67.7 | 1.17 (≈ 2.87 µM) | 106
48 | CC(=O)c1cc2c(N)c(C(=O)Nc3ccccn3)sc2nc1C | 92.9 | 0.45 (≈ 1.38 µM) | 91.7
49 | CC(=O)c1cc2c(N)c(C(=O)Nc3cccc4cnccc34)sc2nc1C | 99.8 | – | 111
50 | Cc1nc2sc(C(=O)Nc3ccncc3)c(N)c2cc1C(C)O (stereo unspecified) | 113 | 2.85 (≈ 8.68 µM) | 111
51 | Cc1ccccc1NC(=O)c1sc2nc(C)c(C(C)O)cc2c1N (stereo unspecified) | 97.9 | 29.5 (≈ 86.5 µM) | 99.9
52 | Nc1c(C(=O)Nc2cccc3c2OCCO3)sc2nc3c(cc12)C(=O)CCC3 | 17.8 | 0.12 (≈ 0.303 µM) | 18.6
53 | Nc1c(C(=O)Nc2cncc3ccccc23)sc2nc3c(cc12)C(=O)CCC3 | 111 | 0.71 (≈ 1.83 µM) | 97.8
54 | COc1ccc(NC(=O)c2sc3nc4c(cc3c2N)CN(C)CC4)cc1 | 90.3 | 2.17 (≈ 5.89 µM) | 98.9
55 | Nc1c(C(=O)Nc2cccc3ccncc23)sc2nc3c(cc12)CN(Cc1ccccc1)CC3 | 108 | 2.79 (≈ 5.99 µM) | 103
56 | Cc1nc2sc(C(=O)Nc3ccc4c(c3)OCCO4)c(N)c2cc1C(C)O (stereo unspecified) | 105 | 0.27 (≈ 0.7 µM) | 94.9
57 | CN1CCc2nc3sc(C(=O)Nc4ccccc4)c(N)c3cc2C1 | 91.2 | – | 100
58 | COc1cccc(NC(=O)c2sc3nc4c(cc3c2N)CN(Cc2ccccc2)CC4)c1C | 106 | 1.89 (≈ 4.12 µM) | 101
59 | Nc1c(C(=O)Nc2cccc3cnccc23)sc2nc3c(cc12)CN(Cc1ccccc1)CC3 | 108 | 1.12 (≈ 2.41 µM) | 110
60 | Cc1nc2sc(C(=O)Nc3ccccn3)c(N)c2cc1C(C)O (stereo unspecified) | 93.8 | 5.43 (≈ 16.5 µM) | 96.5
